# Measured values from ChEMBL document CHEMBL2440006, “Mastering tricyclic ring systems for desirable functional cannabinoid activity” (Eur J Med Chem, 2013).
# pEC50, pKi: −log10 of the molar value. Activity calls are given as the source filed them.
# Experiments:
# Cannabinoid receptor 2 [1] = target: T1, Cannabinoid receptor 2 (Homo sapiens, UniProt P34972); test: Antagonist activity at human recombinant […] receptor expressed in CHO cells at 1 uM after 1 hr by [35S]GTPgammaS binding assay; assay type: functional, cell-based
# T1 sequence (P34972 whole entry): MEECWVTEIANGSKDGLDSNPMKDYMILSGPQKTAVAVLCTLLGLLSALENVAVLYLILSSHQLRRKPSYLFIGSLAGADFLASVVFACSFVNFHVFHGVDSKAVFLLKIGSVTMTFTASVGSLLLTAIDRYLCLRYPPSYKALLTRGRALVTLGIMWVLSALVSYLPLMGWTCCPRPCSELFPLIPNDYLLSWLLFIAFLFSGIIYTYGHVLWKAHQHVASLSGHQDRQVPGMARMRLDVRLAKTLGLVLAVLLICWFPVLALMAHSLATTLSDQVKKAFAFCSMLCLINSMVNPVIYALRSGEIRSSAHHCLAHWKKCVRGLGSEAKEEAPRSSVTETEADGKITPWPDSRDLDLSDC
# [2] = Selectivity ratio of Ki for rat CB1 receptor to Ki for human CB2 receptor
# [3] = target: Cannabinoid receptor 1 (Homo sapiens) (UniProt P21554); test: Induction of human CB1 receptor internalization expressed in HEK293 cells at 10 uM relative to CP55940; assay type: cell-based
# Chain of Cannabinoid receptor 1 (Homo sapiens) (P21554 whole entry): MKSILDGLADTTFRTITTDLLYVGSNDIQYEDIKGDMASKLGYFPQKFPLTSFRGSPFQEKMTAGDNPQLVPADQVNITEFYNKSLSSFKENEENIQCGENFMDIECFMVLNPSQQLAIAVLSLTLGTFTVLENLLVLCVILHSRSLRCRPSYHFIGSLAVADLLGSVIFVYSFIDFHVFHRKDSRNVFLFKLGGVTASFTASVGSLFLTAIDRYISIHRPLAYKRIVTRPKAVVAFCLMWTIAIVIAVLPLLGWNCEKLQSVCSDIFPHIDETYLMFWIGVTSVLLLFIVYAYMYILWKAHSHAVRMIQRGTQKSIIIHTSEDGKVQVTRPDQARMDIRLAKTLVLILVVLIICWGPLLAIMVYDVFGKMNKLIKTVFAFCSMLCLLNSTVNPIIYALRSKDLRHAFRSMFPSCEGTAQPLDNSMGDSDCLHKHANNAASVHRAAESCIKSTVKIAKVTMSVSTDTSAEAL
# Outline: (§1)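 Cells stably expressing human CB1 or human CB2 receptors, exposed to test compound alone. […] Mean of two determinations.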
# Cannabinoid receptor 2 [4] = target: T1, Cannabinoid receptor 2; test: Agonist activity at human recombinant CB2 receptor expressed in CHO cells after 1 hr by [35S]GTPgammaS binding assay; assay type: functional, cell-based
# Cannabinoid receptor 1 = Cannabinoid receptor 1 (Rattus norvegicus, UniProt P20272); test: Displacement of [3H]-CP55940 from CB1 receptor in rat brain homogenate after 1.5 hrs by microbeta liquid scintillation counting analysis; assay type: tissue-based; conditions: read-out: Ki
# Chain of Cannabinoid receptor 1 (P20272 whole entry): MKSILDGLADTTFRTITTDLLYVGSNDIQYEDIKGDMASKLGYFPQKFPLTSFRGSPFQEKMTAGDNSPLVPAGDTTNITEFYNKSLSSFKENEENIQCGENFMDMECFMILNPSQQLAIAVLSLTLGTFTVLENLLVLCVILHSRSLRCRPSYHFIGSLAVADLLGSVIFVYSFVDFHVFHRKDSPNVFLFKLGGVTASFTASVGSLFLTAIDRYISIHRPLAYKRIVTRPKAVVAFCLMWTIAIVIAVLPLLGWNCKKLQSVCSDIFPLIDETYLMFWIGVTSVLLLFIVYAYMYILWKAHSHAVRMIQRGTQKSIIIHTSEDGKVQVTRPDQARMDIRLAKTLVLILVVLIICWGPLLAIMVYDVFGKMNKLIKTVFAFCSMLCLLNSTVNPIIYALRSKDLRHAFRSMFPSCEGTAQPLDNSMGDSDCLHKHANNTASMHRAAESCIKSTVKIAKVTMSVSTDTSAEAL
# Outline: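 Membranes from rat brain homogenate (CB1) or HEK293 cells expressing human CB2. […] GF/B filtration, then scintillation counting. […] IC50 by three-parameter logistic fit, Ki by Cheng-Prusoff. Three experiments in triplicate.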
# Cannabinoid receptor 2 [5] = target: T1, Cannabinoid receptor 2; test: Agonist activity at human recombinant CB2 receptor expressed in CHO cells after 1 hr by [35S]GTPgammaS binding assay relative to CP55940; assay type: functional, cell-based
# Outline: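 Membranes from CHO cells expressing hCB1 or hCB2, preincubated at least 15 min on ice with 30 μM GDP solution. GTP-γ-[35S] with WGA-PVT SPA beads. Eight concentrations, 0.001–10 μM, in duplicate. Incubated 1 h at room temperature, centrifuged, then a further 1 h before counting. […] Mean of two determinations.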
# Cannabinoid receptor 2 [6] = target: T1, Cannabinoid receptor 2; test: Displacement of [3H]-CP55940 from human CB2 receptor expressed in HEK293 cells after 1.5 hrs by microbeta liquid scintillation counting analysis; assay type: cell-based; conditions: read-out: Ki
# Outline: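 Membranes from rat brain homogenate (CB1) or HEK293 cells expressing human CB2. GF/B filtration, then scintillation counting. IC50 by three-parameter logistic fit, Ki by Cheng-Prusoff. Three experiments in triplicate.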
# Cannabinoid receptor 2 [7] = target: T1, Cannabinoid receptor 2; test: Agonist activity at human recombinant […] receptor expressed in CHO cells at 1 uM after 1 hr by [35S]GTPgammaS binding assay; assay type: functional, cell-based
# Cannabinoid receptor 2 [8] = target: T1, Cannabinoid receptor 2; test: Induction of human CB2 receptor internalization expressed in HEK293 cells at 10 uM relative to CP55940; assay type: cell-based; outline: as §1
# Rattus norvegicus = test: Antiallodynic activity in ip dosed Sprague-Dawley rat spinal nerve ligation model of neuropathic pain assessed as reduction of tactile allodynia; assay type: functional, organism-based
# Outline: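 Male Sprague Dawley rats, 120–150 g. Left L5/L6 spinal nerves ligated under isoflurane; tested three weeks later. Single i.p. bolus, 5–20 mg/kg, in 30% hydroxypropyl-β-cyclodextrin in PBS, prepared within 1 h before injection. Paw withdrawal threshold by von Frey filaments, 50% threshold by up-down method. Seven rats per group. Repeated-measures ANOVA with Dunnett's test vs time 0.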
compound,measurement,setting,value
CS(=O)(=O)NCCCn1c2ccccc2c2cc(C(=O)N3CCCCC3)ccc21,Activity,Cannabinoid receptor 2 [1],inactive
same,Ratio Ki,[2],23.7
same,Activity,[3],54.1%
same,pEC50,Cannabinoid receptor 2 [4],8.14
same,pKi,Cannabinoid receptor 1,5.83
same,Emax,Cannabinoid receptor 2 [5],59.6%
same,pKi,Cannabinoid receptor 2 [6],7.21
same,Activity,Cannabinoid receptor 2 [7],inactive
same,Activity,Cannabinoid receptor 2 [8],116%
same,Activity,Rattus norvegicus,Dose-dependent effect
